Results reported in ChEMBL document CHEMBL4033792, “Structure-Activity Relationship in Monosaccharide-Based Toll-Like Receptor 4 (TLR4) Antagonists” (J Med Chem, 2018).
Activity calls are given as the source filed them. The calls are words filed in the database; no cut-off is given here.

Legend:
Toll-like receptor 4 = Toll-like receptor 4 (Homo sapiens, UniProt O00206); experiment: Antagonist activity at human TLR4 expressed in HEK blue cells assessed as inhibition of LPS-induced NF-kappaB activation-mediated SEAP production preincubated for 30 mins followed by LPS addition measured after overnight incubation in absence of light by NF-kappaB reporter gene assay; assay type: cell-based
Sequence of Toll-like receptor 4 (O00206 whole entry): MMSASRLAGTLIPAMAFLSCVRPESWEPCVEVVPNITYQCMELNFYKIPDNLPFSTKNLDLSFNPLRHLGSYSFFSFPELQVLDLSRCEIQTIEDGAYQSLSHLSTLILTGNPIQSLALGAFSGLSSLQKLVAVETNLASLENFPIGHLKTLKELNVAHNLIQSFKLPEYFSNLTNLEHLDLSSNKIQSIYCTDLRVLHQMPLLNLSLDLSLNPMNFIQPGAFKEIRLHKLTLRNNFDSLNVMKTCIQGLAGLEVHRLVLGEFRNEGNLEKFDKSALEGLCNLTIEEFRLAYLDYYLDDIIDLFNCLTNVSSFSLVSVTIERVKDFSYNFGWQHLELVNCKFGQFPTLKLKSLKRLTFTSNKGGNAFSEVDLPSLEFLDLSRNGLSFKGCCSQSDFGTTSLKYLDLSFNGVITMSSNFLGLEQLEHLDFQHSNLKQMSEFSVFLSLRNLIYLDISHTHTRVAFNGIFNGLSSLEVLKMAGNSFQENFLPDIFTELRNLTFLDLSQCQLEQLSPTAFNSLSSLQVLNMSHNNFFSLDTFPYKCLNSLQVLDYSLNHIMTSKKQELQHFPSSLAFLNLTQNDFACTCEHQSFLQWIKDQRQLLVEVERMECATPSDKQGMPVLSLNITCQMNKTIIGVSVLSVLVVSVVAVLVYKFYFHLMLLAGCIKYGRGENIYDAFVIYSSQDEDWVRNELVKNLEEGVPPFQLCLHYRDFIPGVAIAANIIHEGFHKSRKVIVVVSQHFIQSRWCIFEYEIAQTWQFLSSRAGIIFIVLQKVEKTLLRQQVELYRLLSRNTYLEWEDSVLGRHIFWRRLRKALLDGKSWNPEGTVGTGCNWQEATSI
In short: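 HEK-Blue hTLR4 cells (stably expressing hTLR4, hMD-2, hCD14 and an NF-κB/AP-1-driven SEAP reporter) seeded at 4 × 10^4/well, incubated overnight at 37 °C. Compound (in water or DMSO–H2O 1:1) added 30 min before 100 ng/mL E. coli O55:B5 LPS, then overnight incubation. Supernatant SEAP read with pNPP, 2–4 h in the dark at room temperature, OD 405 nm. Normalized to LPS alone; four-parameter logistic fit for IC50; ≥3 independent experiments.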

[1] = Cytotoxicity against HEK-Blue cells assessed as reduction in cell viability at 10 uM after overnight incubation by MTT assay; assay type: cell-based; conditions: human
In short: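 MTT viability assay in HEK-Blue hTLR4 cells seeded at 4 × 10^4/well in phenol red-free DMEM and incubated overnight. Cells then treated overnight with the highest compound concentration used in the activity assays (10 μM). MTT (5 mg/mL in PBS) added for 3 h; formazan dissolved in 0.1 N HCl/2-propanol; absorbance 570 nm. Normalized to untreated (PBS) control; mean ± SEM of three independent experiments.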

THP-1 [2] = experiment: Cytotoxicity against human THP1 cells assessed as reduction in cell viability up to 10 uM after 24 hrs in presence of LPS by MTT asssay; assay type: cell-based; conditions: thp-1, 24 h
In short: (§1)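 THP-1 monocytes in RPMI with 10% heat-inactivated FBS, used at 0.5 × 10^6 cells/mL. Cells exposed to compounds at 0–10 μM, with or without LPS (100 ng/mL), for up to 24 h. Viability read by MTT assay.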

THP-1 [3] = experiment: Cytotoxicity against human THP1 cells assessed as reduction in cell viability up to 10 uM after 24 hrs in absence of LPS by MTT asssay; assay type: cell-based; conditions: thp-1, 24 h; in short: as §1
[4] = molecular target: Toll-like receptor 4 (Mus musculus) (UniProt Q9QUK6); experiment: Agonist activity at TLR4 in mouse RAW blue cells assessed as increase in NF-kappaB activation-mediated SEAP production up to 10 uM measured after 20 hrs by SEAP reporter gene assay
Sequence of Toll-like receptor 4 (Mus musculus) (Q9QUK6 whole entry, looked up): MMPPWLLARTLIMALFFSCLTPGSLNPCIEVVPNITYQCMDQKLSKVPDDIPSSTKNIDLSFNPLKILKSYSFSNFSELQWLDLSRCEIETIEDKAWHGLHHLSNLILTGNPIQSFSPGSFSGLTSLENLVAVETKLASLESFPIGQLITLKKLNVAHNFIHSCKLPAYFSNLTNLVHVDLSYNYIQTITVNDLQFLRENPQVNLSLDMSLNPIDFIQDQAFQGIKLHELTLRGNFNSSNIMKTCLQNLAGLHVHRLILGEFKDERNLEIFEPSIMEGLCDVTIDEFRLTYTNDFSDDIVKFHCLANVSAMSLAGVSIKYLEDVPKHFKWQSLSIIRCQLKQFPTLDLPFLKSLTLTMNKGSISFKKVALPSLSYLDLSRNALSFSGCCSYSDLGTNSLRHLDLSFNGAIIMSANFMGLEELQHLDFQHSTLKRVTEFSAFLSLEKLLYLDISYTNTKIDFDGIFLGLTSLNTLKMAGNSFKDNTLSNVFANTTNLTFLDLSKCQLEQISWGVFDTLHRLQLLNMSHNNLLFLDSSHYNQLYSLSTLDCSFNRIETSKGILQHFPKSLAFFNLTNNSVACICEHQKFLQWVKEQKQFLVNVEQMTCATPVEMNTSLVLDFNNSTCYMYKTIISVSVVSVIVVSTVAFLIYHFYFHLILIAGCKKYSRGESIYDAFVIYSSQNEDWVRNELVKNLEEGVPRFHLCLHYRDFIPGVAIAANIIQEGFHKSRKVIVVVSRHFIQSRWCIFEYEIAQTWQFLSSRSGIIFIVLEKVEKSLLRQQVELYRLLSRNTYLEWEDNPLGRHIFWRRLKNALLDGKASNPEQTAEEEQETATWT

[5] = molecular target: Toll-like receptor 4 (Mus musculus) (UniProt Q9QUK6); experiment: Antagonist activity at TLR4 in mouse RAW blue cells assessed as inhibition of LPS-induced NF-kappaB activation-mediated SEAP production preincubated for 30 mins followed by LPS addition measured after 16 hrs by NF-kappaB reporter gene assay
[6] = molecular target: Toll-like receptor 4 (Mus musculus) (UniProt Q9QUK6); experiment: Antagonist activity at TLR4 in mouse RAW blue cells assessed as inhibition of LPS-induced NF-kappaB activation-mediated SEAP production up to 10 uM preincubated for 30 mins followed by LPS addition measured after 16 hrs by NF-kappaB reporter gene assay

Row | IC50 (Toll-like receptor 4) | inhibition (Toll-like receptor 4) | Activity [4] | IC50 [5] | inhibition [6] | SMILES | Activity [1] | Activity (THP-1 [2]) | Activity (THP-1 [3])
1 | 0.63 µM | Dose-dependent effect | Not Active | 1.7 µM | – | CCCCCCCCCCCC(=O)N[C@H]1[C@@H](OP(=O)([O-])O)O[C@H](CO)[C@@H](OP(=O)([O-])O)[C@@H]1OC(=O)CCCCCCCCCCC.[Na+].[Na+] | Non-Toxic | Non-Toxic | Non-Toxic
2 | 2 µM | Dose-dependent effect | Not Active | 7.7 µM | – | CCCCCCCCCCCCCC(=O)N[C@H]1[C@@H](OP(=O)(O)O)O[C@H](CO)[C@@H](OP(=O)(O)O)[C@@H]1OC(=O)CCCCCCCCCCCCC | – | Non-Toxic | Non-Toxic
3 | – | – | Not Active | – | inactive | CCCCCCCCCCCCCCCC(=O)N[C@H]1[C@@H](OP(=O)([O-])O)O[C@H](CO)[C@@H](OP(=O)([O-])O)[C@@H]1OC(=O)CCCCCCCCCCCCCCC.[Na+].[Na+] | Non-Toxic | Non-Toxic | Non-Toxic

Row | SMILES | IC50 (Toll-like receptor 4) | inhibition (Toll-like receptor 4) | Activity [4] | IC50 [5] | inhibition [6] | Activity [1] | Activity (THP-1 [2]) | Activity (THP-1 [3])
4 | CCCCCCCCCC(=O)N[C@H]1[C@@H](OP(=O)([O-])O)O[C@H](CO)[C@@H](OP(=O)([O-])O)[C@@H]1OC(=O)CCCCCCCCC.[Na+].[Na+] | 5.45 µM | Dose-dependent effect | Not Active | 42 µM | – | Non-Toxic | Non-Toxic | Non-Toxic
